Results as given in ChEMBL document CHEMBL1765082, “Aminothiazolomorphinans with mixed κ and μ opioid activity” (J Med Chem, 2011).
Active and inactive are the calls of the source. The rule behind the calls is not given here.

Assays:
[1] = target: T1, Kappa-type opioid receptor (Homo sapiens, UniProt P41145); assay: Agonist activity at human kappa opioid receptor expressed in CHO cells assessed as [35S]GTPgammaS binding by scintillation counting relative to control; type: functional, cell-based
T1 sequence (P41145 whole entry): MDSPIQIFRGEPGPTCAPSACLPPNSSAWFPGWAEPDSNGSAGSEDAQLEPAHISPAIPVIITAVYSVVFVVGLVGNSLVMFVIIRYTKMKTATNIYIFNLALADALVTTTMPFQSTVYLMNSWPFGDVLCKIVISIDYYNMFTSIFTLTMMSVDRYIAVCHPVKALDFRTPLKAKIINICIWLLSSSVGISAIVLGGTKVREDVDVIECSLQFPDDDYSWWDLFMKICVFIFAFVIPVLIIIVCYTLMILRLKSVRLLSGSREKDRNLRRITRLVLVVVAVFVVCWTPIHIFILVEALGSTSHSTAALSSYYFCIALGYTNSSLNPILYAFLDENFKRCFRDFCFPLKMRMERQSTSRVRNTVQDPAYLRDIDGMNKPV
How it was run: (§1)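 Membranes from CHO cells stably expressing human κ (15 μg protein/tube) or μ (7.5 μg protein/tube) opioid receptor, grown in DMEM with 10% FBS at 37 °C, 5% CO2. Twelve agonist concentrations were incubated 60 min at 30 °C in 50 mM Tris-HCl, 3 mM MgCl2, 100 mM NaCl, 0.2 mM EGTA, pH 7.4, with 3 μM GDP and [35S]GTPγS. Filtration, then scintillation counting. Stimulation expressed as percent over basal; ≥3 experiments in triplicate.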

[2] = target: T1, Kappa-type opioid receptor; assay: Displacement of [3H]U69593 from human kappa opioid receptor expressed in CHO cells after 60 mins by scintillation counting; type: cell-based
[3] = target: T1, Kappa-type opioid receptor; assay: Agonist activity at human kappa opioid receptor expressed in CHO cells assessed as [35S]GTPgammaS binding by scintillation counting; type: functional, cell-based
[4] = target: T1, Kappa-type opioid receptor; assay: Antagonist activity at human kappa opioid receptor expressed in CHO cells assessed as […] in U50488-induced [35S]GTPgammaS binding by scintillation counting; type: functional, cell-based
Mu-type opioid receptor [5] = target: T2, Mu-type opioid receptor (Homo sapiens, UniProt P35372); assay: Displacement of [3H]DAMGO from human mu opioid receptor expressed in CHO cells after 60 mins by scintillation counting; type: cell-based
T2 sequence (P35372 whole entry): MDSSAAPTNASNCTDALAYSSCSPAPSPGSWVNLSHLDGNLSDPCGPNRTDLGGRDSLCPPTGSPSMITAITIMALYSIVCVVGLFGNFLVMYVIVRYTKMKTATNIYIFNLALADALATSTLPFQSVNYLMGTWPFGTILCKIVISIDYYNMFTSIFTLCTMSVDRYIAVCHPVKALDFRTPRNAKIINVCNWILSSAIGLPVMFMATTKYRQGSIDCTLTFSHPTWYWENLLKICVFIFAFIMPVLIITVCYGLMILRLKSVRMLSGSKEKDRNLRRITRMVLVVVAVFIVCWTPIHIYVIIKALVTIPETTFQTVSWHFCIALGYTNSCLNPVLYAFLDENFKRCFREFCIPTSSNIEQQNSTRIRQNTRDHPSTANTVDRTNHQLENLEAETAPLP

[6] = target: Delta-type opioid receptor (Homo sapiens, UniProt P41143); assay: Displacement of [3H]Naltrindole from human delta opioid receptor expressed in CHO cells after 3 hrs by scintillation counting; type: cell-based
Delta-type opioid receptor, sequence (P41143 whole entry): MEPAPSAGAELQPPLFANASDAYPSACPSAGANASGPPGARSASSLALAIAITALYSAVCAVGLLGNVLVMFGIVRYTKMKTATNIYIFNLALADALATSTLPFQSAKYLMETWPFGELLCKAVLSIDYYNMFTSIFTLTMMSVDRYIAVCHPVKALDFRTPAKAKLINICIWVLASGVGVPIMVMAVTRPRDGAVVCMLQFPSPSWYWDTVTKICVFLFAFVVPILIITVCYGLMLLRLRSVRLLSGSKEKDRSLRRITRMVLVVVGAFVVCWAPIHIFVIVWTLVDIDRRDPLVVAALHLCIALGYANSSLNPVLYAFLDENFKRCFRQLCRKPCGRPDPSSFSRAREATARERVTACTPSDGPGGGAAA
How it was run: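 Membranes from CHO cells expressing human κ, μ or δ opioid receptor were incubated with 12 compound concentrations and a receptor-selective radioligand at 25 °C in 50 mM Tris-HCl, pH 7.5. […] Nonspecific binding was defined with 10 μM naloxone. Ki reported as mean ± SEM, three experiments in triplicate.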

Homo sapiens [7] = organism: Homo sapiens; assay: Selectivity ratio of Ki for human mu opioid receptor to Ki for human kappa opioid receptor
Homo sapiens [8] = organism: Homo sapiens; assay: Selectivity ratio of Ki for human delta opioid receptor to Ki for human kappa opioid receptor
Mu-type opioid receptor [9] = target: T2, Mu-type opioid receptor; assay: Agonist activity at human mu opioid receptor expressed in CHO cells assessed as [35S]GTPgammaS binding by scintillation counting; type: functional, cell-based
Mu-type opioid receptor [10] = target: T2, Mu-type opioid receptor; assay: Agonist activity at human mu opioid receptor expressed in CHO cells assessed as [35S]GTPgammaS binding by scintillation counting relative to control; type: functional, cell-based; how it was run: as §1
Mu-type opioid receptor [11] = target: T2, Mu-type opioid receptor; assay: Antagonist activity at human mu opioid receptor expressed in CHO cells assessed as inhibition of DAMGO-induced [35S]GTPgammaS binding at 10 uM by scintillation counting; type: functional, cell-based
Mu-type opioid receptor [12] = target: T2, Mu-type opioid receptor; conditions: cho
Mu-type opioid receptor [13] = target: T2, Mu-type opioid receptor

| Compound | Emax [1] [%] | Ki [2] [nM] | EC50 [3] [nM] | Activity [4] | Ki (Mu-type opioid receptor [5]) [nM] | Ki [6] [nM] | Ratio Ki (Homo sapiens [7]) | Ratio Ki (Homo sapiens [8]) | EC50 (Mu-type opioid receptor [9]) [nM] | Emax (Mu-type opioid receptor [10]) [%] | inhibition (Mu-type opioid receptor [11]) [%] | IC50 (Mu-type opioid receptor [12]) | IC50 (Mu-type opioid receptor [13]) [nM] |
| --- | --- | --- | --- | --- | --- | --- | --- | --- | --- | --- | --- | --- | --- |
| Nc1nc2cc3c(cc2s1)C[C@@H]1[C@@H]2CCCC[C@]32CCN1CCCF | 100 | 0.3 | 32 | inactive | 2.7 | 54 | 9 | 180 | 130 | 65 | 40 | – | – |
| CCN(C(C)=O)c1nc2cc3c(cc2s1)C[C@@H]1[C@@H]2CCCC[C@]32CCN1CC1CC1 | – | 13 | – | – | 86 | 740 | 4 | 57 | – | – | – | – | – |
| Nc1nc2cc3c(cc2o1)[C@@]12CCCC[C@H]1[C@@H](C3)N(CC1CC1)CC2 | – | – | – | – | – | – | 3 | > 192 | – | – | – | – | – |
| CN(C)c1nc2cc3c(cc2s1)C[C@@H]1[C@@H]2CCCC[C@]32CCN1CC1CC1 | 110 | 0.45 | 46 | inactive | 10 | 65 | 22 | 140 | 140 | 57 | 40 | – | – |
| CCNc1nc2cc3c(cc2s1)C[C@@H]1[C@@H]2CCCC[C@]32CCN1CC1CCC1 | – | 3.7 | – | – | 1.1 | 91 | 0.3 | 25 | – | – | – | – | – |
| CC(=O)Nc1nc2cc3c(cc2s1)C[C@@H]1[C@@H]2CCCC[C@]32CCN1CCCF | – | 1.2 | – | – | 15 | 220 | 13 | 180 | – | – | – | – | – |
| CN1CC[C@]23CCCC[C@H]2[C@H]1Cc1cc2sc(N)nc2cc13 | – | – | – | – | – | – | 0.17 | 30 | – | – | – | – | – |
| Nc1nc2cc3c(cc2s1)C[C@@H]1[C@@H]2CCCC[C@]32CCN1CC1CC1 | – | – | – | inactive | – | – | 30 | 590 | – | – | – | Not Active | – |
| CCNc1nc2cc3c(cc2s1)C[C@@H]1[C@@H]2CCCC[C@]32CCN1CCCF | 150 | 0.94 | 89 | inactive | 4 | 76 | – | – | 240 | – | – | Not Active | – |
| COc1cccc(CNc2nc3cc4c(cc3s2)C[C@@H]2[C@@H]3CCCC[C@]43CCN2CC2CC2)c1 | – | 4.8 | – | – | 9.1 | 34 | 2 | 7 | – | – | – | – | – |
| c1ccc(Nc2nc3cc4c(cc3s2)C[C@@H]2[C@@H]3CCCC[C@]43CCN2CC2CC2)cc1 | – | 21 | – | – | 180 | 140 | 9 | 7 | – | – | – | – | – |
| Oc1ccc2c(c1)[C@@]13CCCC[C@H]1[C@@H](C2)N(CC1CC1)CC3 | – | – | – | inactive | – | – | – | – | – | – | – | – | – |
| CCNc1nc2cc3c(cc2s1)C[C@@H]1[C@@H]2CCCC[C@]32CCN1CC1CC1 | 190 | 0.151 | – | inactive | 4.7 | 43 | – | – | – | – | – | Not Active | – |
| CCCNc1nc2cc3c(cc2s1)C[C@@H]1[C@@H]2CCCC[C@]32CCN1CCCF | – | 5.8 | – | – | 24 | 120 | 4 | 21 | – | – | – | – | – |
| CCCNc1nc2cc3c(cc2s1)C[C@@H]1[C@@H]2CCCC[C@]32CCN1CC1CC1 | – | 1.6 | – | – | 17 | 79 | 11 | 49 | – | – | – | – | – |
| CNc1nc2cc3c(cc2s1)C[C@@H]1[C@@H]2CCCC[C@]32CCN1CCCF | 170 | 0.71 | – | inactive | 7.4 | 50 | – | – | – | – | – | Not Active | – |
| Nc1nc2cc3c(cc2s1)C[C@@H]1[C@@H]2CCCC[C@]32CCN1C[C@@H]1CCCO1 | 190 | 0.83 | 14 | inactive | 2.4 | 56 | 3 | 67 | 71 | 120 | – | Not Active | – |
| CCNC(=S)Nc1nc2cc3c(cc2s1)C[C@@H]1[C@@H]2CCCC[C@]32CCN1CC1CC1 | – | 18 | – | – | 130 | 150 | 7 | 8 | – | – | – | – | – |
| CC(=O)N(C)c1nc2cc3c(cc2s1)C[C@@H]1[C@@H]2CCCC[C@]32CCN1CC1CC1 | – | 6.9 | – | – | 110 | 1100 | 16 | 160 | – | – | – | – | – |
| CNc1nc2cc3c(cc2s1)C[C@@H]1[C@@H]2CCCC[C@]32CCN1CC1CC1 | 82 | 0.066 | 14 | inactive | 3 | 25 | – | – | 47 | – | – | Not Active | – |
| Nc1nc2cc3c(cc2s1)C[C@@H]1[C@@H]2CCCC[C@]32CCN1CC1CCC1 | – | – | – | inactive | – | – | 9 | 290 | > 1000 | – | – | – | 85 |
| c1ccc(CNc2nc3cc4c(cc3s2)C[C@@H]2[C@@H]3CCCC[C@]43CCN2CC2CC2)cc1 | – | 2.1 | – | – | 10 | 41 | 5 | 20 | – | – | – | – | – |
| CC(=O)Nc1nc2cc3c(cc2s1)C[C@@H]1[C@@H]2CCCC[C@]32CCN1CC1CC1 | – | 13 | – | – | 57 | 750 | 4 | 58 | – | – | – | – | – |
| c1ccc(Nc2nc3cc4c(cc3s2)C[C@@H]2[C@@H]3CCCC[C@]43CCN2CC2CC2)nc1 | – | 95 | – | – | 610 | > 10000 | 6 | – | – | – | – | – | – |
| Oc1cccc(CNc2nc3cc4c(cc3s2)C[C@@H]2[C@@H]3CCCC[C@]43CCN2CC2CC2)c1 | – | 3.5 | – | – | 9.9 | 29 | 3 | 8 | – | – | – | – | – |
| CNc1nc2cc3c(cc2s1)C[C@@H]1[C@@H]2CCCC[C@]32CCN1CC1CCC1 | – | 2.4 | – | – | 1.8 | 47 | 1 | 20 | – | – | – | – | – |
| CN(C)c1nc2cc3c(cc2s1)C[C@@H]1[C@@H]2CCCC[C@]32CCN1CCCF | – | 11 | – | – | 76 | 420 | 7 | 38 | – | – | – | – | – |
| FC(F)(F)CNc1nc2cc3c(cc2s1)C[C@@H]1[C@@H]2CCCC[C@]32CCN1CC1CC1 | 120 | 0.84 | 120 | inactive | 21 | 180 | 25 | 210 | – | – | – | – | – |
